Activity calls are given as the source filed them.
What follows are compounds tested on Rattus norvegicus (assay: Anticonvulsant activity in rat assessed as protection against maximal electric shock-induced seizures at 30 mg/kg, po measured after 0.5 hrs). Conditions: not given.
Assay type: functional, organism-based
Summary of the method: (§1)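 Rats dosed ip or orally as 0.5% methylcellulose suspension; maximal electroshock at listed time. Protection = abolition of hindlimb tonic extension; 4 rats per group, scored protected/tested.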

Structure (SMILES) | Activity
Cc1cccc(C)c1OCCOCCN[C@@H]1CCCC[C@H]1O (racemic) | inactive

What follows are compounds tested on Rattus norvegicus (assay: Anticonvulsant activity in rat assessed as protection against maximal electric shock-induced seizures at 30 mg/kg, po measured after 2 hrs). Conditions: not given.
Assay type: functional, organism-based
Summary of the method: as §1

Structure (SMILES) | Activity
Cc1cccc(C)c1OCCOCCN[C@@H]1CCCC[C@H]1O (racemic) | inactive

These compounds were tested on Rattus norvegicus (assay: Anticonvulsant activity in rat assessed as protection against maximal electric shock-induced seizures at 30 mg/kg, po measured after 4 hrs). Conditions: not given.
Assay type: functional, organism-based
Summary of the method: as §1

Structure (SMILES) | Activity
Cc1cccc(C)c1OCCOCCN[C@@H]1CCCC[C@H]1O (racemic) | inactive

Each compound was assayed on Rattus norvegicus (assay: Neurotoxicity in rat at 30 mg/kg, po after […] by rotarod test). Conditions: in vivo.
Assay type: toxicity, organism-based

Structure (SMILES) | Activity
Cc1cccc(C)c1OCCOCCN[C@@H]1CCCC[C@H]1O (racemic) | Non-toxic

What follows are compounds tested on Rattus norvegicus (assay: Neurotoxicity in rat at 30 mg/kg, po after 0.5 hrs by rotarod test). Conditions: in vivo.
Assay type: toxicity, organism-based

Structure (SMILES) | Activity
Cc1cccc(C)c1OCCOCCN[C@@H]1CCCC[C@H]1O (racemic) | Non-toxic

Each compound was assayed on Rattus norvegicus (assay: Neurotoxicity in rat at 30 mg/kg, po after 1 hr by rotarod test). Conditions: in vivo.
Assay type: toxicity, organism-based

Structure (SMILES) | Activity
Cc1cccc(C)c1OCCOCCN[C@@H]1CCCC[C@H]1O (racemic) | Non-toxic

These compounds were tested on Rattus norvegicus (assay: Neurotoxicity in rat at 30 mg/kg, po after 2 hrs by rotarod test). Conditions: in vivo.
Assay type: toxicity, organism-based

Structure (SMILES) | Activity
Cc1cccc(C)c1OCCOCCN[C@@H]1CCCC[C@H]1O (racemic) | Non-toxic

The compounds below were run on Rattus norvegicus (assay: Neurotoxicity in rat at 30 mg/kg, po after 4 hrs by rotarod test). Conditions: in vivo.
Assay type: toxicity, organism-based

Structure (SMILES) | Activity
Cc1cccc(C)c1OCCOCCN[C@@H]1CCCC[C@H]1O (racemic) | Non-toxic

These compounds were tested on Mus musculus (assay: Anticonvulsant activity in mouse assessed as protection against maximal electric shock-induced seizures at 30 mg/kg, ip measured after 0.5 hrs). Conditions: not given.
Assay type: functional, organism-based
Summary of the method: (§2)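 Mice dosed ip with suspension in 0.5% methylcellulose; maximal electroshock applied at the listed time after dosing. Protection = abolition of hindlimb tonic extension component of seizure; reported as animals protected/animals tested.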

Structure (SMILES) | Activity
Cc1cccc(C)c1OCCOCCN[C@@H]1CCCC[C@H]1O (racemic) | inactive

What follows are compounds tested on Mus musculus (assay: Anticonvulsant activity in mouse assessed as protection against maximal electric shock-induced seizures at 30 mg/kg, ip measured after 4 hrs). Conditions: not given.
Assay type: functional, organism-based
Summary of the method: as §2

Structure (SMILES) | Activity
Cc1cccc(C)c1OCCOCCN[C@@H]1CCCC[C@H]1O (racemic) | inactive

The compounds below were run on Mus musculus (assay: Anticonvulsant activity in mouse assessed as protection against maximal electric shock-induced seizures at 100 mg/kg, ip measured after 0.5 hrs). Conditions: not given.
Assay type: functional, organism-based
Summary of the method: as §2

Structure (SMILES) | Activity
Cc1cccc(C)c1OCCOCCN[C@@H]1CCCC[C@H]1O (racemic) | Active

The compounds below were run on Mus musculus (assay: Anticonvulsant activity in mouse assessed as protection against maximal electric shock-induced seizures at 100 mg/kg, ip measured after 4 hrs). Conditions: not given.
Assay type: functional, organism-based
Summary of the method: as §2

Structure (SMILES) | Activity
Cc1cccc(C)c1OCCOCCN[C@@H]1CCCC[C@H]1O (racemic) | inactive

What follows are compounds tested on Mus musculus (assay: Anticonvulsant activity in mouse assessed as protection against subcutaneous pentylenetetrazol-induced seizures at 30 mg/kg, ip measured after 0.5 hrs). Conditions: not given.
Assay type: functional, organism-based
Summary of the method: (§3)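 Mice dosed ip as 0.5% methylcellulose suspension; pentylenetetrazole 85 mg/kg in 0.9% NaCl injected subcutaneously into posterior midline, animals watched at least 30 min. Protection = no threshold seizure (single clonic spasm episode lasting ≥5 s); scored protected/tested.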

Structure (SMILES) | Activity
Cc1cccc(C)c1OCCOCCN[C@@H]1CCCC[C@H]1O (racemic) | inactive

What follows are compounds tested on Mus musculus (assay: Anticonvulsant activity in mouse assessed as protection against subcutaneous pentylenetetrazol-induced seizures at 100 mg/kg, ip measured after 0.5 hrs). Conditions: not given.
Assay type: functional, organism-based
Summary of the method: as §3

Structure (SMILES) | Activity
Cc1cccc(C)c1OCCOCCN[C@@H]1CCCC[C@H]1O (racemic) | inactive

Each compound was assayed on Mus musculus (assay: Anticonvulsant activity in mouse assessed as protection against subcutaneous pentylenetetrazol-induced seizures at 30 mg/kg, ip measured after 4 hrs). Conditions: not given.
Assay type: functional, organism-based
Summary of the method: as §3

Structure (SMILES) | Activity
Cc1cccc(C)c1OCCOCCN[C@@H]1CCCC[C@H]1O (racemic) | inactive

Each compound was assayed on Mus musculus (assay: Anticonvulsant activity in mouse assessed as protection against subcutaneous pentylenetetrazol-induced seizures at 100 mg/kg, ip measured after 4 hrs). Conditions: not given.
Assay type: functional, organism-based
Summary of the method: as §3

Structure (SMILES) | Activity
Cc1cccc(C)c1OCCOCCN[C@@H]1CCCC[C@H]1O (racemic) | inactive

These compounds were tested on Mus musculus (assay: Neurotoxicity in mouse at 30 mg/kg, ip after 0.5 hrs by rotarod test). Conditions: in vivo.
Assay type: toxicity, organism-based
Summary of the method: (§4)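 Mice were dosed ip with compound suspended in 0.5% methylcellulose. Rotarod: a 1 in. knurled rod turning at 6 rpm. Neurotoxicity was scored as failure to stay on the rod for at least 1 min in each of three trials. Results are given as the number of animals affected out of the number tested.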

Structure (SMILES) | Activity
Cc1cccc(C)c1OCCOCCN[C@@H]1CCCC[C@H]1O (racemic) | Non-toxic

What follows are compounds tested on Mus musculus (assay: Neurotoxicity in mouse at 30 mg/kg, ip after 4 hrs by rotarod test). Conditions: in vivo.
Assay type: toxicity, organism-based
Summary of the method: as §4

Structure (SMILES) | Activity
Cc1cccc(C)c1OCCOCCN[C@@H]1CCCC[C@H]1O (racemic) | Non-toxic

What follows are compounds tested on Mus musculus (assay: Neurotoxicity in mouse at 100 mg/kg, ip after 0.5 hrs by rotarod test). Conditions: in vivo.
Assay type: toxicity, organism-based
Summary of the method: as §4

Structure (SMILES) | Activity
Cc1cccc(C)c1OCCOCCN[C@@H]1CCCC[C@H]1O (racemic) | Non-toxic

What follows are compounds tested on Mus musculus (assay: Neurotoxicity in mouse at 100 mg/kg, ip after 4 hrs by rotarod test). Conditions: in vivo.
Assay type: toxicity, organism-based
Summary of the method: as §4

Structure (SMILES) | Activity
Cc1cccc(C)c1OCCOCCN[C@@H]1CCCC[C@H]1O (racemic) | Non-toxic

What follows are compounds tested on Mus musculus (assay: Neurotoxicity in mouse at 300 mg/kg, ip after 0.5 hrs by rotarod test). Conditions: in vivo.
Assay type: toxicity, organism-based
Summary of the method: as §4

Structure (SMILES) | Activity
Cc1cccc(C)c1OCCOCCN[C@@H]1CCCC[C@H]1O (racemic) | Toxic

These compounds were tested on Rattus norvegicus (assay: Anticonvulsant activity in rat assessed as protection against maximal electric shock-induced seizures at 30 mg/kg, po measured after […]). Conditions: not given.
Assay type: functional, organism-based

Structure (SMILES) | Activity
Cc1cccc(C)c1OCCOCCN[C@@H]1CCCC[C@H]1O (racemic) | inactive

Each compound was assayed on Vibrio harveyi (assay: Mutagenicity in Vibrio harveyi BB7 assessed as number of colonies after 48 hrs (reference value: 13 to 14 no_unit)). Conditions: in vivo.
Assay type: ADME, organism-based
Summary of the method: (§5)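 Vibrio harveyi mutagenicity test: test compound was added to exponentially growing cultures (A600 = 0.1, 30 °C) and grown to OD600 0.3–0.4. Then 5 × 10^6 cells were plated on BOSS agar with neomycin (final 100 µg/mL) and incubated 48 h at 30 °C. Neomycin-resistant colonies were counted. Triplicate; controls were water, DMSO and NQNO 40 ng/mL.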

Structure (SMILES) | Activity
Cc1cccc(C)c1OCCOCCN[C@@H]1CCCC[C@H]1O (racemic) | 29

Each compound was assayed on Vibrio harveyi (assay: Mutagenicity in Vibrio harveyi BB7X assessed as number of colonies after 48 hrs (reference value: 15 to 16 no_unit)). Conditions: in vivo.
Assay type: ADME, organism-based
Summary of the method: as §5

Structure (SMILES) | Activity
Cc1cccc(C)c1OCCOCCN[C@@H]1CCCC[C@H]1O (racemic) | 25

These compounds were tested on Vibrio harveyi (assay: Mutagenicity in Vibrio harveyi BB7M assessed as number of colonies after 48 hrs (reference value: 13 to 14 no_unit)). Conditions: in vivo.
Assay type: ADME, organism-based
Summary of the method: as §5

Structure (SMILES) | Activity
Cc1cccc(C)c1OCCOCCN[C@@H]1CCCC[C@H]1O (racemic) | 26

What follows are compounds tested on Vibrio harveyi (assay: Mutagenicity in Vibrio harveyi BB7XM assessed as number of colonies after 48 hrs (reference value: 14 no_unit)). Conditions: in vivo.
Assay type: ADME, organism-based
Summary of the method: as §5

Structure (SMILES) | Activity
Cc1cccc(C)c1OCCOCCN[C@@H]1CCCC[C@H]1O (racemic) | 22

The compounds below were run on Vibrio harveyi (assay: Antimutagenic activity against Vibrio harveyi BB7 assessed as inhibition of NQNO-induced mutagenicity after 48 hrs). Conditions: not given.
Assay type: functional
Summary of the method: (§6)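 V. harveyi cultures grown exponentially to A600 0.1 at 30 °C, exposed to test compound for 15 min, then to NQNO, and grown on to A600 0.3–0.4. 5 × 10⁶ cells plated on BOSS agar with neomycin (100, final). Neomycin-resistant colonies counted after 48 h at 30 °C. Result given as % inhibition of NQNO mutagenicity; three independent repeats.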

Structure (SMILES) | inhibition (INH)
Cc1cccc(C)c1OCCOCCN[C@@H]1CCCC[C@H]1O (racemic) | 82%

The compounds below were run on Vibrio harveyi (assay: Antimutagenic activity against Vibrio harveyi BB7X assessed as inhibition of NQNO-induced mutagenicity after 48 hrs). Conditions: not given.
Assay type: functional
Summary of the method: as §6

Structure (SMILES) | inhibition (INH)
Cc1cccc(C)c1OCCOCCN[C@@H]1CCCC[C@H]1O (racemic) | 52%

What follows are compounds tested on Vibrio harveyi (assay: Antimutagenic activity against Vibrio harveyi BB7M assessed as inhibition of NQNO-induced mutagenicity after 48 hrs). Conditions: not given.
Assay type: functional
Summary of the method: as §6

Structure (SMILES) | inhibition (INH)
Cc1cccc(C)c1OCCOCCN[C@@H]1CCCC[C@H]1O (racemic) | 75%

The compounds below were run on Vibrio harveyi (assay: Antimutagenic activity against Vibrio harveyi BB7XM assessed as inhibition of NQNO-induced mutagenicity after 48 hrs). Conditions: not given.
Assay type: functional
Summary of the method: as §6

Structure (SMILES) | inhibition (INH)
Cc1cccc(C)c1OCCOCCN[C@@H]1CCCC[C@H]1O (racemic) | 33%

Source: ChEMBL document CHEMBL3774372, “Design, physico-chemical properties and biological evaluation of some new N-[(phenoxy)alkyl]- and N-{2-[2-(phenoxy)ethoxy]ethyl}aminoalkanols as anticonvulsant agents” (Bioorg Med Chem, 2016)
